High-throughput results from PubChem BioAssay.
In the library only some 3.1% were active in any assay of this set; here they are far more common.
GPR7 antagonist = human neuropeptides B/W receptor 1 antagonism; GPR7-expressing cells, fluorescence antagonist assay; inhibition, % at 4.4 µM; AID 1861; P48145; 290,000 tested, 1.1% active; in the data active means inhibition above about 16%, passing the limit was not always enough;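 further: cells stimulated with the agonist NPW; 0% = agonist with vehicle and 100% = vehicle without agonist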
GalR3 antagonist = human GalR3 antagonism | HEK293 GalR3-CNG cAMP membrane potential fluorescence; galR3 body fused to GalR1 C-terminus | 360,000 tested, 0.44% active | inhibition, % at 3 µM | AID 651719;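 active means inhibition above the screen-wide average plus 3 SD, cut at about 13% in these data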;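 further: forskolin and galanin both at EC90 stimulate the cells; cAMP rise reported by CNG channel membrane potential dye signal; 0% = forskolin plus galanin with DMSO and 100% = forskolin alone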
Target sequence (O60755 1-299 limits assumed): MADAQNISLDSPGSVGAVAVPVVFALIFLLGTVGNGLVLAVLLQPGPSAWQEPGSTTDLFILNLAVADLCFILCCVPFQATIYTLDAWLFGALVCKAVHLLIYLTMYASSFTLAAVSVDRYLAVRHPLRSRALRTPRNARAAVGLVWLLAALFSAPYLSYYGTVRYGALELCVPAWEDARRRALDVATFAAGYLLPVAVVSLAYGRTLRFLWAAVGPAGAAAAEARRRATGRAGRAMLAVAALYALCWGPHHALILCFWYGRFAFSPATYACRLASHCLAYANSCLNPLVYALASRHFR
OX1R antag-1 = antagonists of human orexin 1 receptor; AID 434989; 330,000 tested, 0.43% active; inhibition, % at 5 µM; O43613; CHO/OX1R cells, Fluo-8 calcium fluorescence, orexin A;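 active means inhibition above its plate's threshold, mean inhibition of all tested compounds on the plate plus 3 SD, cut at about 37% in these data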;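 further: 0% = orexin A challenge wells and 100% = SB-334867-A antagonist wells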
OX1R antag-2 = blocks the human orexin 1 receptor. 330,000 tested, 1.8% active. AID 485270. inhibition, % at 6.6 µM. OX1R-expressing cells, FRET antagonist read-out; in the data active means inhibition mostly above about 38%, no sharp cut-off; inactive means mostly below about 40%;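 further: 0% = agonist challenge alone and 100% = reference antagonist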
CHO parental Ca = signal in parental CHO cells, OX1R antagonist counter-screen; 330,000 tested, 0.63% active; inhibition, % at 5.6 µM; parental CHO-K1, ATP-induced calcium, Fluo-8 fluorescence;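 active means inhibition above that plate's mean sample inhibition plus 3 SD, cut at about 26% in these data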;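 further: 0% = ATP-challenged DMSO wells and 100% = DMSO wells without ATP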
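Material: Parental CHO cells | Reagent: ATP | Compound dosing: Single nominal dose of 5.6 µM per compound | Detection: Intracellular calcium via Fluo-8 no-wash fluorescent dye | Read-out: % inhibition of ATP-induced calcium mobilization | Benchmarks: Low control ATP plus DMSO, high control DMSO only | Replicates: Singlicate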
The depositor's hits bear a star; / = no result shown.

SMILES | GPR7 antagonist | GalR3 antagonist | OX1R antag-1 | OX1R antag-2 | CHO parental Ca
Cc1ccc(-c2nc(-c3ccccn3)sc2CC(=O)O)cc1 | -3.8 | -3.7 | -10.2 | 35.7 | -8.2
COC(=O)CCC(=O)N1CCCC(CO)(Cc2ccccc2F)C1 (stereo not given) | -0.5 | -4.6 | -19.9 | -0.3 | -11.7
Cc1ccnc(NS(=O)(=O)c2ccccc2)c1 | 24.4 | -11.2 | -17.4 | 5.9 | -8.0
CCOCCCn1c(=N)c(C(=O)NCc2ccc3c(c2)OCO3)cc2c(=O)n3cccc(C)c3nc21 | 0.5 | / | -28.2 | 41.5* | -23.9
Brc1ccccc1OCCCCn1cnc2ccccc21 | 6.2 | 0.2 | 19.2 | 34.6* | 65.6*
CC(C)(C)c1ccc(C#C[C@@H]2C=C[C@@H](O)[C@@H](COC(=O)NCc3ccccc3)O2)cc1 | / | -5.9 | / | / | /
CN1CCCC(OC(=O)c2ccc(C#N)cc2)C1 (stereo not given) | -3.5 | -8.3 | -3.9 | -9.3 | 1.9
O=C1CN(/N=C/c2ccc([N+](=O)[O-])o2)C(=O)N1 | -14.8 | / | 1.2 | 84.3* | 0.3
Cn1cc([N+](=O)[O-])c(C(=O)Nc2ccc(Br)cn2)n1 | -8.8 | -4.8 | -16.6 | 50.1* | 7.4
COc1cc(/C=C2\Oc3cc(O)ccc3C2=O)ccc1O | / | -4.6 | 33.0 | 60.5* | 22.4
Cc1ccc(-c2noc(CN(C)C(=O)c3ccc(Br)o3)n2)cc1 | / | -3.6 | 6.6 | 10.8 | -5.3
COc1cc(C(=O)ON=C2C=C(C)C(=O)C(C)=C2)cc(OC)c1OC | 5.0 | -5.3 | -15.0 | 75.3* | -4.1
Cc1cc(O)cc(C)c1Cl | / | 3.2 | -10.2 | 12.3 | -6.8
COc1ccc(NS(=O)(=O)c2ccc3c(c2)CCC(=O)N3)cc1O | / | 6.4 | / | / | /
COc1ccc2nc(CC(C)(C)CC(=O)O)c[n+]([O-])c2c1 | -13.4 | -0.7 | -17.6 | 68.9* | -7.9
Cc1cc(C(=O)COC(=O)c2ccc([N+](=O)[O-])o2)c(C)n1CC1CCCO1 (stereo not given) | 4.5 | -0.1 | -12.3 | 67.0* | -0.1
CCOC(=O)c1oc2ccccc2c1N | -4.4 | -5.8 | 1.9 | 16.8 | 2.2
COc1cccc(N(CC(=O)NCCSCc2ccco2)S(=O)(=O)c2ccccc2)c1 | 4.4 | -4.9 | 23.1 | 45.3* | -12.9
CCCCOc1ncnc2c1[nH]c1ccc(OCC)cc12 | 8.2 | -6.4 | -7.4 | 10.7 | -5.6
CC(C)c1[nH]nc2c1C(c1cccc(C(F)(F)F)c1)N(Cc1ccccc1)C2=O (stereo not given) | / | -2.2 | / | / | /
OC(c1ccccc1)c1nc(-c2csc3ccccc23)cs1 (stereo not given) | / | -4.9 | / | / | /
CCN(Cc1nc2cc(Cl)ccc2c(=O)[nH]1)C(=O)c1nn(C)c(=O)c2ccccc12 | / | -3.0 | -15.2 | 38.5* | -11.6
Cc1ccc(NC(=O)c2cc(-c3cccc(O)c3)on2)cc1C | -4.4 | / | 13.0 | 37.9* | 20.9
Cn1c(N)c(C(=O)COC(=O)Cc2ccsc2)c(=O)n(C)c1=O | 19.8* | -5.1 | 0.3 | -0.3 | -8.1
COc1ccccc1NS(=O)(=O)c1cccc(NC(=O)Nc2ccccc2)c1 | -9.8 | -10.5 | 44.1* | 23.2 | 23.2
SMILES | GPR7 antagonist | GalR3 antagonist | OX1R antag-1 | OX1R antag-2 | CHO parental Ca
CCOC(=O)CC(NC(=O)Cn1nnc(-c2ccccc2F)n1)c1ccccc1Cl (stereo not given) | -14.2 | -3.1 | -4.8 | 58.7 | -25.1
O=[N+]([O-])c1c(Nc2ccc(O)cc2)cc(N2CCOCC2)c2nonc12 | 1.5 | -5.2 | 4.9 | 14.4 | 2.0
O=Cc1cn[nH]c1-c1ccccc1 | -12.8 | -6.2 | -8.3 | 24.1 | 22.8
Nc1nc(-c2ccc(Cl)cc2)cc(C(F)(F)F)n1 | -15.4 | -8.3 | -2.3 | 13.9 | 39.2*
O=C(Nc1ccc(Br)cc1)Nc1cnccn1 | -14.0 | 3.8 | / | / | /
CC(C)(C)c1ccc(C#C[C@@H]2C=C[C@@H](O)[C@@H](CO)O2)cc1 | / | -2.9 | / | / | /
O=C(Nc1ccc(Cl)cn1)C1CCCN1S(=O)(=O)c1ccc(Cl)cc1 (stereo not given) | -6.3 | -8.2 | 36.6 | 64.1* | -30.9
